Measured values published in ChEMBL document CHEMBL5678798 (Clin Cancer Res, 2009).
The source made the active and inactive calls. No cut-off for these calls is given here.

Assays:
[1] = system: A673; experiment: Antiproliferative activity against human A673 cells assessed as reduction in cell viability after 72 hrs by CellTiter-Glo assay; type: functional, cell-based; conditions: A673, 72 h
Outline: (§1)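 Cells seeded in 96-well plates, left overnight at 37°C, then exposed to a range of test concentrations for 72 h. Viability read by CellTiter-Glo luminescence; IC50 from four-parameter curve fit. Lines kept at 37°C, 5% CO2, in recommended growth medium.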

[2] = Cytotoxicity against HUVEC cells assessed as reduction in cell viability after 72 hrs by CellTiter-Glo assay; type: toxicity, cell-based; conditions: human; outline: as §1
[3] = Cytotoxicity against human PREC cells assessed as growth inhibition after 72 hrs by CellTiter-Glo assay relative to control; type: toxicity, cell-based; conditions: read-out: GI
[4] = system: COLO 205; experiment: Induction of cell cycle arrest in human COLO 205 cells assessed as increase in cells accumulation at G1 phase at 0.03 to 10 uM incubated for 24 to 48 hrs by propidium iodide staining based flow cytometric analysis; type: functional; conditions: dose 0.03-10 µM, time lower 24.0 hrs, time upper […]
Outline: (§2)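 COLO 205, MCF-7 or NCI-H929 cells seeded in 96-well plates overnight at 37°C, then exposed to DMSO or increasing compound concentrations for 24 or 48 h. Fixed and stained with propidium iodide (Vindelov method), then analysed by flow cytometry for sub-G1, G1, S and G2-M fractions. Experiment repeated twice.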

[5] = system: MCF7; experiment: Induction of cell cycle arrest in human MCF7 cells assessed as cells accumulation at G1 phase at 1 umol/L incubated for 48 hrs by propidium iodide staining based flow cytometric analysis (reference value: 67%); type: functional; conditions: dose 1 µmol/L, at 1 µM; outline: as §2
[6] = system: MCF7; experiment: Induction of cell cycle arrest in human MCF7 cells assessed as cells accumulation at S phase at 1 umol/L incubated for 48 hrs by propidium iodide staining based flow cytometric analysis (reference value: 10%); type: functional; conditions: dose 1 µmol/L, at 1 µM; outline: as §2
[7] = molecular target: Activin receptor type-2B (Homo sapiens, UniProt Q13705); experiment: Inhibition of ActRIIB (unknown origin)
Activin receptor type-2B, sequence (Q13705 whole entry): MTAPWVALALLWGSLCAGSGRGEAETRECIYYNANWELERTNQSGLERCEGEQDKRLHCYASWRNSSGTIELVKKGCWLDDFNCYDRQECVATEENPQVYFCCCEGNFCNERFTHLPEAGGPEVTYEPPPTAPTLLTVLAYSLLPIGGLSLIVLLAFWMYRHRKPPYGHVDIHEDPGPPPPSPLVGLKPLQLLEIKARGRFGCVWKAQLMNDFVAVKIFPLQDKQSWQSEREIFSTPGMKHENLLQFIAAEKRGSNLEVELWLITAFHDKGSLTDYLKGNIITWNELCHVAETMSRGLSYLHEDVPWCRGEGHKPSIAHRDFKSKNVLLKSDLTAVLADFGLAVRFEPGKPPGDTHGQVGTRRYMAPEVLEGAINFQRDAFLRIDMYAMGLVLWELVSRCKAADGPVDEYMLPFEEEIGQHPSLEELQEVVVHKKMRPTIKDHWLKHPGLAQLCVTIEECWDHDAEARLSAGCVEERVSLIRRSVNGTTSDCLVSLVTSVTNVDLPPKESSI

[8] = molecular target: RAC-alpha serine/threonine-protein kinase (Homo sapiens, UniProt P31749); experiment: Inhibition of AKT1 (unknown origin)
[9] = molecular target: Aurora kinase A (Homo sapiens, UniProt O14965); experiment: Inhibition of Aurora A (unknown origin)
Outline: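 In-house kinase panel assay with conditions developed and optimized for this kinase. Aurora A was assayed in the presence of its accessory protein TPX2. IC50 was determined.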

[10] = molecular target: Protein kinase C epsilon type (Homo sapiens, UniProt Q02156); experiment: Inhibition of PKCepsilon (unknown origin)
[11] = Inhibition of mouse YAK3
[12] = molecular target: Tyrosine-protein kinase ZAP-70 (Homo sapiens, UniProt P43403); experiment: Inhibition of ZAP70 (unknown origin)
Tyrosine-protein kinase ZAP-70, sequence (P43403 whole entry): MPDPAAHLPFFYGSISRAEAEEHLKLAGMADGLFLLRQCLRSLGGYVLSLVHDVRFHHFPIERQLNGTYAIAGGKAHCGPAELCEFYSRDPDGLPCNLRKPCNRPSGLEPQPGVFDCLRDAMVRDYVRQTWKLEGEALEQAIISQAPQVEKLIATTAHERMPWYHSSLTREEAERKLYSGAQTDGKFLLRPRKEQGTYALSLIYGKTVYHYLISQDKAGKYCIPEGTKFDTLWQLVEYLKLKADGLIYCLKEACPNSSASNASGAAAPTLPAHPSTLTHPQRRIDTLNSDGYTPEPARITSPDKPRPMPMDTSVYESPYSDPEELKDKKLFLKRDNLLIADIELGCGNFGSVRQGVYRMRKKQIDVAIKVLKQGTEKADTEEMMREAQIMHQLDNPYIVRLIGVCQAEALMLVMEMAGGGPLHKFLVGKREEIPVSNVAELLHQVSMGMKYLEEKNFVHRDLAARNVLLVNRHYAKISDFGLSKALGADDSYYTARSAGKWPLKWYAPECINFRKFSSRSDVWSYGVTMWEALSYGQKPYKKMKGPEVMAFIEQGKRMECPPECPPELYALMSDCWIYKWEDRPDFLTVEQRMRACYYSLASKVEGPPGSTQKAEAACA

[13] = molecular target: Macrophage colony-stimulating factor 1 receptor (Homo sapiens) (UniProt P07333); experiment: Inhibition of N-terminal His6-tagged recombinant human Fms (538 to end residues) expressed in baculovirus infected Sf21 cells at 0.3 uM by filter binding assay relative to control
[14] = molecular target: Glycogen synthase kinase-3 alpha (Homo sapiens) (UniProt P49840); experiment: Inhibition of N-terminal His6-tagged recombinant human GSK3alpha (2 to end residues) expressed in Sf21 cells at 0.3 uM by filter binding assay relative to control
[15] = molecular target: Dual specificity mitogen-activated protein kinase kinase 7 (Homo sapiens) (UniProt O14733); experiment: Inhibition of N-terminal GST-tagged recombinant human MKK7beta (2 to end residues) expressed in Escherichia coli at 0.3 uM by filter binding assay relative to control
Outline: (§3)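 Outsourced single-concentration screen in a commercial panel of 233 protein kinases, run as radiometric filter-binding activity assays. Test agent was tested at 0.3 or 3 µmol/L, as given in each line, from a 10 mmol/L DMSO stock. Activity is expressed as percent inhibition relative to control.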

[16] = Inhibition of […] N-terminal 6His-tagged full length human P110delta/full length human p85beta expressed in baculovirus infected Sf21 cells at 0.3 uM by filter binding assay relative to control; conditions: condition cancer
[17] = molecular target: Serine/threonine-protein kinase pim-3 (Homo sapiens) (UniProt Q86V86); experiment: Inhibition of N-terminal 6His-tagged recombinant human Pim-3 expressed in baculovirus infected Sf21 cells at 0.3 uM by filter binding assay relative to control; outline: as §3
[18] = molecular target: Serine/threonine-protein kinase TAO2 (Homo sapiens) (UniProt Q9UL54); experiment: Inhibition of N-terminal 6His-tagged recombinant human TAO2 expressed in Sf21 cells at 0.3 uM by filter binding assay relative to control; outline: as §3
Serine/threonine-protein kinase TAO2 (Homo sapiens), sequence (Q9UL54 whole entry, the tested form may be a part): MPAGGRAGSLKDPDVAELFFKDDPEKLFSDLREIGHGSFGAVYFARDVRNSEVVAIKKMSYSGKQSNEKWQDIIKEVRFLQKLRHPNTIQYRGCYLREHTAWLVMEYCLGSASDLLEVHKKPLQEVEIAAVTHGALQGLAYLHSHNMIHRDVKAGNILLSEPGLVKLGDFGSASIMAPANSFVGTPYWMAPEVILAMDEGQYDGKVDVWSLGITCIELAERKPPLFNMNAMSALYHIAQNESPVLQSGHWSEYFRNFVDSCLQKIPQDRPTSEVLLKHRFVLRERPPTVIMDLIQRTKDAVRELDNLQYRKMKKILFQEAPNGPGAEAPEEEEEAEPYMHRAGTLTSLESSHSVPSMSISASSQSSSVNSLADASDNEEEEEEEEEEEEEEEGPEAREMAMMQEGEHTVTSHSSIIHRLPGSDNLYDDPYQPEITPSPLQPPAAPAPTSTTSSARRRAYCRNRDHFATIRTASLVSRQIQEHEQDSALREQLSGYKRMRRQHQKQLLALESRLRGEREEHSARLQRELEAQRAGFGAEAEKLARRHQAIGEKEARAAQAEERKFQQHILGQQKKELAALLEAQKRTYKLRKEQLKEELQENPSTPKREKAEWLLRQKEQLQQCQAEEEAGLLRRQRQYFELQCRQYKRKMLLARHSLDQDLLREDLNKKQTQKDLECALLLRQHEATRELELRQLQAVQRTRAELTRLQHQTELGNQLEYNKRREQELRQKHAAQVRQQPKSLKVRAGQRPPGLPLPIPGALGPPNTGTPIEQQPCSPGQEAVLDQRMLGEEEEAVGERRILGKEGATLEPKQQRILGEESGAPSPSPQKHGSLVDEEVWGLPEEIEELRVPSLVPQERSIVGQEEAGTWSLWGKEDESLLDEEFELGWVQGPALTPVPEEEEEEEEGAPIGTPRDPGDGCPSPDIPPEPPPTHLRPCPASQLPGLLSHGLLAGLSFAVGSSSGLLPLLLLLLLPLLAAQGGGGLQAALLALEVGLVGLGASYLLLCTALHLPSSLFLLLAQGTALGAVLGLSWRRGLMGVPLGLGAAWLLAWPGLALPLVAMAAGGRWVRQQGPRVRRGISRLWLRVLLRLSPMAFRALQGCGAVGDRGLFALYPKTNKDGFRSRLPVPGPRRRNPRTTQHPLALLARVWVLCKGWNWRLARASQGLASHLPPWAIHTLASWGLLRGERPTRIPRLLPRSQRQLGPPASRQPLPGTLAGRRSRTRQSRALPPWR

[19] = molecular target: ALK tyrosine kinase receptor (Homo sapiens) (UniProt Q9UM73); experiment: Inhibition of N-terminal His6-tagged recombinant human ALK (1058 to end residues) expressed in baculovirus infected Sf21 cells at 3 uM by filter binding assay relative to control; outline: as §3
[20] = molecular target: Tyrosine-protein kinase ABL2 (Homo sapiens) (UniProt P42684); experiment: Inhibition of N-terminal His6-tagged recombinant human Arg (38 to end residues) expressed in baculovirus infected Sf21 cells at 3 uM by filter binding assay relative to control
[21] = Inhibition of N-terminal His6-tagged recombinant full-length human CDK5/N-terminal GST-tagged recombinant full-length human p35 expressed in baculovirus infected Sf21 cells at 3 uM by filter binding assay relative to control; conditions: condition cancer; outline: as §3
[22] = molecular target: Mitogen-activated protein kinase kinase kinase 9 (Homo sapiens) (UniProt P80192); experiment: Inhibition of N-terminal 6His-tagged recombinant human MLK1 (134 to 414 residues) expressed in baculovirus infected Sf21 cells at 3 uM by filter binding assay relative to control; outline: as §3
Mitogen-activated protein kinase kinase kinase 9 (Homo sapiens), sequence (P80192 whole entry, looked up, the tested form may be a part): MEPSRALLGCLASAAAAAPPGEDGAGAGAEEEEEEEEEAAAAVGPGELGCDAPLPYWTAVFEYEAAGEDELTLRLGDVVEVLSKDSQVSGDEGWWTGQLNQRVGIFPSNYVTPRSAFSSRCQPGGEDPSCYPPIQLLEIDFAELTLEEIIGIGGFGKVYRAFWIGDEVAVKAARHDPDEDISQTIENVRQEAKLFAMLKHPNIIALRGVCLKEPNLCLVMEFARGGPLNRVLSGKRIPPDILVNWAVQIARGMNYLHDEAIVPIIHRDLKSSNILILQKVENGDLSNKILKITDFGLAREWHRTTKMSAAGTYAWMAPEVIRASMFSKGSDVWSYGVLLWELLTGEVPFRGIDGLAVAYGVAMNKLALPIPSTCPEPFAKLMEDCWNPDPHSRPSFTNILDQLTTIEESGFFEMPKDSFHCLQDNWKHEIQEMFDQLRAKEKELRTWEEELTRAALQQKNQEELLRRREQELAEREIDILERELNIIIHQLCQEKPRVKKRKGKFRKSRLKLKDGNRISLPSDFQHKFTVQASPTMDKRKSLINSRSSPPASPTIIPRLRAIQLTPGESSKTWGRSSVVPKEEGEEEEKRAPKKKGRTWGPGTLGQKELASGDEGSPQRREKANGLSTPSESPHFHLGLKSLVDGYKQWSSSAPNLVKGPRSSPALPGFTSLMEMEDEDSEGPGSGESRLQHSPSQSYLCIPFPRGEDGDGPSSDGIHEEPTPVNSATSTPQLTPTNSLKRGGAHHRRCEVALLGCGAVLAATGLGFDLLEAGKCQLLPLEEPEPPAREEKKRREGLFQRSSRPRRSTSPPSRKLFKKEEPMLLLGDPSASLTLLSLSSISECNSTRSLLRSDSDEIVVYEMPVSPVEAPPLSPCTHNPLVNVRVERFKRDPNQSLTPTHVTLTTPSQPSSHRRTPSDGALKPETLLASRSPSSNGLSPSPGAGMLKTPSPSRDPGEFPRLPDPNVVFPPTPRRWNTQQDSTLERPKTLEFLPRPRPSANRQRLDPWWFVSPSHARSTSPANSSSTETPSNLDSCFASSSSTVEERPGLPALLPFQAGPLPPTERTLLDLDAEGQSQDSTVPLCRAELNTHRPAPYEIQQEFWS

[23] = molecular target: MAP kinase-activated protein kinase 5 (Homo sapiens) (UniProt Q8IW41); experiment: Inhibition of N-terminal His6-tagged recombinant human full-length PRAK expressed in baculovirus infected Sf21 cells at 3 uM by filter binding assay relative to control
[24] = molecular target: Proto-oncogene tyrosine-protein kinase receptor Ret (Homo sapiens) (UniProt P07949); experiment: Inhibition of N-Terminal GST-tagged recombinant human Ret (658 to end residues) expressed in baculovirus infected Sf21 cells at 3 uM by filter binding assay relative to control
Outline: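 KinaseProfiler panel of 233 kinases: radiometric filter-binding activity assays with compound at 0.3 or 3 µmol/L. Read-out is percent inhibition.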

[25] = molecular target: Serine/threonine-protein kinase TAO2 (Homo sapiens) (UniProt Q9UL54); experiment: Inhibition of N-terminal 6His-tagged recombinant human TAO2 expressed in Sf21 cells at 3 uM by filter binding assay relative to control; outline: as §3
[26] = molecular target: Fibroblast growth factor receptor 1 (Homo sapiens, UniProt P11362); experiment: Inhibition of N-terminal GST-tagged recombinant human FGFR1 (456 to 765 residues) expressed in baculovirus infected Sf21 cells by filter binding assay
[27] = molecular target: Insulin receptor (Mus musculus) (UniProt P15208); conditions: CD-1, dose >= 30.0 mg/kg, route po, time 242.0 min
Insulin receptor (Mus musculus), sequence (P15208 28-748 limits assumed): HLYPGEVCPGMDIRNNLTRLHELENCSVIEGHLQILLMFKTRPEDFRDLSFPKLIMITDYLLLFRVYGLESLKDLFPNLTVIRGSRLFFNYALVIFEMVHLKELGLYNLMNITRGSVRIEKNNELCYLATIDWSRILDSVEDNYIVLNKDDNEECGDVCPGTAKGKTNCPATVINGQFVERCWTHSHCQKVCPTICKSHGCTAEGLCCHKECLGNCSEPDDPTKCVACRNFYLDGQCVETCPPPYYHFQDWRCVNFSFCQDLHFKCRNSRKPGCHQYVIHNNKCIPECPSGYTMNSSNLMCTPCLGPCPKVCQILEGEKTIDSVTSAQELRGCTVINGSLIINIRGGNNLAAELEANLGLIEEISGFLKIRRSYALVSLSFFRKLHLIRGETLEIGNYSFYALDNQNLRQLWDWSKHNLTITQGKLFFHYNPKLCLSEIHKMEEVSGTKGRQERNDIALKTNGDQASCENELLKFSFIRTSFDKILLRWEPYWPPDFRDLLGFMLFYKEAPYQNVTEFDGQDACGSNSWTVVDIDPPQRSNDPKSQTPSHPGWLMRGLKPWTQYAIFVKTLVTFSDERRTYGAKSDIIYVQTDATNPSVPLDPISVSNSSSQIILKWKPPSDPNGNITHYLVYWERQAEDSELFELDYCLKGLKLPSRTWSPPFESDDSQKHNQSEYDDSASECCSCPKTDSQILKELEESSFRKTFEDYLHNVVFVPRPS
Insulin receptor (Mus musculus), sequence (P15208 753-1372 limits assumed): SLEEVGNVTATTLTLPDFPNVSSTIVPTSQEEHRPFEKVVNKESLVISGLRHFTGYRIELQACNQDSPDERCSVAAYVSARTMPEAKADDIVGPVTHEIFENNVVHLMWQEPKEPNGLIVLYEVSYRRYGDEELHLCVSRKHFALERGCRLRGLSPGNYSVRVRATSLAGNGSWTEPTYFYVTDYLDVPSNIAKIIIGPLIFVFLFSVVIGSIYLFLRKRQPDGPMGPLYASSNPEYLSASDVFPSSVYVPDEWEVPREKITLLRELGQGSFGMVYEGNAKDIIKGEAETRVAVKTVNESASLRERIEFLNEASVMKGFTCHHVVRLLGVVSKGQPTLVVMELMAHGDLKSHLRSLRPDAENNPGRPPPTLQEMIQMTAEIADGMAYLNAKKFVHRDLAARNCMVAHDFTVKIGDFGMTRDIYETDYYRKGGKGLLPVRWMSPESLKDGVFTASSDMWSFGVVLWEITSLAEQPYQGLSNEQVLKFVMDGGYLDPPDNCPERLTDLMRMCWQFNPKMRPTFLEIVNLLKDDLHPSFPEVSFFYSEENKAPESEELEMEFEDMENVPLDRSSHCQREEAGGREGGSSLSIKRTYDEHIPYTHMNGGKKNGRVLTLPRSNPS

[28] = molecular target: Insulin receptor (Mus musculus) (UniProt P15208); conditions: CD-1, dose 30.0 mg/kg, route po, time 21.0 day
[29] = molecular target: Insulin receptor (Mus musculus) (UniProt P15208); conditions: CD-1, dose 30.0 mg/kg, route po, time 21.0 day; remark: listed apart in the source

CCc1cc(Nc2nccc(-c3c(-c4ccc(OC)c(C(=O)Nc5c(F)cccc5F)c4)nc4ccccn34)n2)c(OC)cc1N1CCC(N2CCN(S(C)(=O)=O)CC2)CC1
IC50 [1]: > 30 µM
IC50 at 72 h [2]: > 20 µM
inhibition at 72 h [3]: 45%
Activity [4]: Active
Activity [5]: 76%
Activity [6]: 5%
IC50 [7]: > 10 µM
IC50 [8]: > 10 µM
IC50 [9]: > 8 µM
IC50 [10]: 10 µM
IC50 [11]: > 10 µM
IC50 [12]: > 20 µM
inhibition [13]: 10%
inhibition [14]: -10%
inhibition [15]: 0%
inhibition at 0.3 µM [16]: 1%
inhibition [17]: -10%
inhibition [18]: 1%
inhibition [19]: 39%
inhibition [20]: 33%
inhibition at 3 µM [21]: -24%
inhibition [22]: -8%
inhibition [23]: 35%
inhibition [24]: 52%
inhibition [25]: 1%
IC50 [26]: 1.88 µM
inhibition [27]: Active
inhibition [28]: inactive
inhibition [29]: inactive
